# Most compounds without a hit are left out; they make up all but 9.6% or so of the library.
# PTEN del growth: growth suppression of PTEN-null HCT116, primary screen, cell-based, CellTiter-Glo; HCT116 PTEN-null viability, 60 h; stronger effect = lower value; viability, % at 10 µM; 1.2% of 140,000 active; AID 827, 2007;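 active = viability at or below a set limit, 4 SD under the median of all tested compounds, cut at about 3.7% in these data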;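 also: PTEN knockout HCT116 line with beta catenin targeted HCT116 as companion control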
# Lmaj promast: Leishmania major promastigote growth inhibition, primary screen | Leishmania major promastigotes, resazurin fluorescence viability | inhibition, % at 10 µM | 9% of 200,000 active | AID 1063, 2008; in the data active = inhibition above about 50%;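 also: promastigotes grown with compound for 44 hours at 28 °C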
# HCT116 bCat-KO: primary screen for growth suppressors in beta-catenin knockout HCT116 cells (colon tumor, human); HCT116 beta-catenin knockout viability, CellTiter-Glo, 60 h; stronger effect = lower value; viability, % at 10 µM; 1.5% of 140,000 active;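 active = viability at or under a set limit, the compound median less 4 SD, cut at about 6% in these data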;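 also: 0% = Hyamine 1622 control at 20 µM and 100% = untreated cell control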
# PMI activator: activators of human PMI, primary screen, biochemical, fluorescence intensity, near-Km mannose 6-phosphate. Mannose-6-phosphate isomerase (Homo sapiens), P34949. purified human PMI, coupled resazurin fluorescence, 20 min; stronger effect = higher value; 1 = vehicle control, 0 substrate-free wells. activation factor at 20 µM. 0.005% of 190,000 active;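 active = activation factor of 2 or more at 20 µM, relative to plate controls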
# Target sequence (P34949 whole entry, looked up): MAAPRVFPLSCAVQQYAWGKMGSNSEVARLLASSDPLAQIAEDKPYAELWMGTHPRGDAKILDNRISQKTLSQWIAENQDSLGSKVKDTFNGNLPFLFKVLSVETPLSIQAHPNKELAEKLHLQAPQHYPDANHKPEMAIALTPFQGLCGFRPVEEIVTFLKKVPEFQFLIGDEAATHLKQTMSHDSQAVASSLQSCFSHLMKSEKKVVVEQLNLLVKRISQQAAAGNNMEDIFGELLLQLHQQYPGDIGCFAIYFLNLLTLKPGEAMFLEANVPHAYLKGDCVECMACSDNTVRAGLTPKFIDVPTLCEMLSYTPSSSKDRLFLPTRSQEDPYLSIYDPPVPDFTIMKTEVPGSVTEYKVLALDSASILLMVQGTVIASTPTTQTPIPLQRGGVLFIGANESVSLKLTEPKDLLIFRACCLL
# PMI act hi M6P: human PMI activators, high substrate, primary screen, biochemical, fluorescence intensity, near-saturating mannose 6-phosphate | Mannose-6-phosphate isomerase (Homo sapiens), P34949 | coupled PMI enzyme assay, resazurin fluorescence, 20 min; stronger effect = higher value; 1 = untreated enzyme, 0 = substrate-free blank | activation factor at 20 µM | 0.34% of 190,000 active | AID 1216, 2008;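 active = activation factor of 2 or more at 20 µM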
#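 Test system: human PMI in coupled enzyme assay; Input: PMI at 15 ng/mL final; Medium: HEPES buffer, pH 7.4; Schedule: 20 min incubation at room temperature; Technique: resorufin fluorescence at Ex 544/Em 590 nm; Compound: 20 µM single dose; Probe or stimulus: Near-saturating mannose-6-phosphate, 1.0 mM.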
# * = called active by the depositor; nt = not tested or not shown.
SMILES,PTEN del growth,Lmaj promast,HCT116 bCat-KO,PMI activator,PMI act hi M6P
Cn1c(Cl)c(C(=O)Nc2ccc(Cl)cc2)c2ccccc21,53,1,53,1,0.9
Cc1cc(C(=O)CCl)c(C)n1-c1ccon1,nt,97*,nt,1.2,1.1
CCCNC(=O)NC(=O)COC(=O)c1ccc(S(=O)(=O)N(C)c2ccccc2OC)cc1,nt,73*,nt,1,0.9
CCOC(=O)N1CCC(=NNC(=O)c2ccccc2F)CC1,96,-10,99,0.9,1
C#CCn1c(S(=O)(=O)Cc2ccc(F)cc2)nc(-c2ccccc2)c1-c1ccccc1,67,96*,60,0.8,0.8
CCCN1CCN(C(=S)Nc2ccccc2C(F)(F)F)CC1,89,-7,79,1.1,1.2
O=C(CSc1nnc(-c2ccccc2)o1)NC1CCS(=O)(=O)C1 (configuration not stated),87,-1,88,1,0.9
CC1=C(C(=O)OCC(C)C)[C@]23C(=O)c4ccccc4[C@@]2(O1)OC(N)=C3C#N,93,14,93,0.9,0.9
COc1cc(C)ccc1OCCOCCOc1ccccc1[N+](=O)[O-],99,31,96,0.9,1
COc1cccc(CN2CCCN(S(=O)(=O)c3ccc(Br)cc3)CC2)c1,81,93*,80,1,1
C=CCNCCCOc1ccc(C(C)(C)c2ccccc2)cc1,49,100*,49,1.1,1.2
O=C(Nc1ccccc1)Nc1ccc(Cl)c(S(=O)(=O)N2CCOCC2)c1,nt,18,nt,1,1
CCN(CC)CCNc1c2c(c(C#N)c3nc4ccccc4n13)CCCC2,3.6*,96*,8,1.1,1
O=C1OCC(c2ccccc2)=C1c1ccc(S(=O)(=O)N2CCOCC2)s1,101,-4,96,1.3,2*
COc1ccc(NC(=O)CCN2C(=O)c3ccc([N+](=O)[O-])cc3C2=O)c(OC)c1,95,90*,92,1,1
CCNC(=S)Nc1ccc(S(=O)(=O)Nc2cc(C)nc(C)n2)cc1,nt,-7,nt,1.1,1.1
CCCCOc1ccc(CN2CCCCC2)cc1,96,93*,94,0.8,0.9
Cc1ccc2c(Cl)cc(Cl)c(OCC(=O)Nc3ccc(C)c(S(=O)(=O)N(C)C)c3)c2n1,65,68*,69,0.8,0.7
CCC(Oc1cc(Cl)ccc1Cl)C(=O)NNC(=O)CCC(=O)O (configuration not stated),99,-3,89,1,0.9
O=C(CSc1nc2cc(Cl)ccc2o1)c1cccs1,92,57*,99,0.9,0.9
O=C(O)COc1cnc2ccccc2n1,nt,-6,nt,1.1,1
COc1nc(N2CCCC2)nc(-n2nnc(C(C)=O)c2C)n1,nt,4,nt,1.1,1.1
O=C(Nc1ccc(N2CCCCC2)c(Cl)c1)c1ccc(N2CCOCC2)c([N+](=O)[O-])c1,13,93*,13,0.8,1
CCn1cc(C(=O)NCCc2ccccc2)c(=O)c2cc(S(=O)(=O)N3CCCC3)ccc21,nt,3,nt,1,1.1
c1ccc(COc2cccc(CNCc3ccccn3)c2)cc1,nt,96*,nt,1.1,1.1
SMILES,PTEN del growth,Lmaj promast,HCT116 bCat-KO,PMI activator,PMI act hi M6P
Cc1cccc(C)c1NC(=S)N(CCCN1CCCCC1)Cc1ccco1,nt,-3,nt,1,0.9
CNS(=O)(=O)c1cccc(C(=O)OCC(=O)Nc2ccc(OC)cc2[N+](=O)[O-])c1,nt,-3,nt,1,1
Nc1c(Cl)ncnc1N/N=C/c1ccccn1,3.4*,100*,2.5*,1.2,1.2
CC1CC/C(=N/Nc2ccccc2)C(=O)N1 (configuration not stated),97,-2,96,1.7,1.9
CCOc1ncccc1C(=O)OCC(=O)c1ccc(C)c(C)c1,nt,-1,nt,1,1
O=C(Nc1nc(-c2ccccn2)cs1)C1CC1,62,86*,55,0.8,0.8
Cc1ccc(NC(=S)N2CCN(Cc3ccc4c(c3)OCO4)CC2)c(C)c1,nt,89*,nt,nt,nt
COc1ccccc1N(C)S(=O)(=O)c1ccc(C(=O)OCC(N)=O)cc1,nt,24,nt,1,1
CCCn1c(=O)c2ccccc2n2c(SCc3cc(=O)oc4ccc5ccccc5c34)nnc12,102,62*,98,1.2,1.3
O=C(O)CN1C(=O)/C(=C/C=C/c2ccccc2)SC1=S,nt,-11,nt,1,0.9
CCOC(=O)c1sc(NC(=O)CC)c(C#N)c1C,nt,-7,nt,1.2,1.2
COc1ccc(/C(C)=N/NC(=O)c2cc(-c3cccnc3)nc3ccccc23)cc1,94,-6,88,0.9,1
COc1ccc(-n2nc([N+](=O)[O-])c(=NCCc3ccc(Cl)cc3)n2O)cc1,80,26,98,1,1
Cc1nnc(SCc2ccc(F)cc2)n1NC/C=C/c1ccccc1,78,-9,58,0.9,0.9
Cc1ccc(NC(=O)c2cnccn2)cc1S(=O)(=O)N(C)C,94,83*,100,0.8,0.8
CCOC(=O)C1CCN(Cc2ccc(O)c3ncccc23)CC1,1.9*,95*,3.0*,0.3,0.3
O=C(O)CCSc1nnc(SCC(=O)NCC(F)(F)F)s1,99,63*,92,1.2,1.3
CN1CCN(C(c2ccccn2)c2cc(Cl)c3cccnc3c2O)CC1 (configuration not stated),nt,-1,nt,0.7,0.6
CCn1c(/C=C/N(C)c2ccccc2)[n+](CC)c2ccc(Cl)cc21,5,100*,3.8*,0.7,0.8
Cc1ccc(Nc2c(-c3ccccn3)nc3ccc(C)cn23)cc1,nt,101*,nt,1,1.1
Cc1ccc2[nH]c3c(N4CCOCC4)ncnc3c2c1,74,35,71,0.9,1
Cc1nn(-c2ccc(F)cc2)c(C)c1/C=C/C(=O)N1CCNC(=O)C1,nt,4,nt,1.1,1.1
CC[C@H](C)[C@H](NC(N)=O)C(=O)NCCc1ccc(OC)c(OC)c1,nt,-3,nt,1.1,1.1
O=S(=O)(c1ccc(NC(=S)N/N=C/c2c3ccccc3cc3ccccc23)cc1)N1CCOCC1,nt,95*,nt,1.5,1.8
O=c1c2ccccc2c(/C=N/NS(=O)(=O)c2ccccc2)c(O)n1-c1ccccn1,nt,-7,nt,1.3,1

# Screening results as filed in PubChem.
